Results: ChEMBL document CHEMBL1129316, “Inhibitors of human immunodeficiency virus type 1 protease containing 2-aminobenzyl-substituted 4-amino-3-hydroxy-5-phenylpentanoic acid: synthesis, activity, and oral bioavailability” (J Med Chem, 1996)
Values after ≈ are worked out from the molar mass of the structure shown.

Assays:
[1] = Oral Bioavailability was measured as Maximal observed concentration (Cmax) value at dose 125 mg/kg; b = No compound detectable in blood above the detection limit of 0.1 uM; format: ADME, organism-based; set-up: dose 125 mg/kg, route oral; conditions: in vivo
How it was run: (§1)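 Female Balb/c mice, fasted 24 h before and during the study, water ad libitum. Dosed by oral gavage at 125 mg/kg in a liquid formulation. Heparinized whole blood sampled at various times, methanol-extracted, cleaned on sulfobenzyl SPE, then RP-C18 HPLC with UV at 200 nm against an internal standard. Cmax taken as observed; AUC calculated. Detection limit 0.1 µM.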

[2] = molecular target: T1, Human immunodeficiency virus type 1 protease (Human immunodeficiency virus 1, UniProt Q72874); experiment: Binding affinity against HIV-1 protease
How it was run: (§2)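 Recombinant HIV-1 PR expressed in E. coli JM105 and purified to homogeneity. Enzyme incubated at 37 °C in 0.1 M MES, 0.37 M NaCl, 4 mM EDTA, pH 6.25, with 280 µM chromogenic nonapeptide substrate (pNph). Initial rates taken from the absorbance decrease at 298 nm. IC50 fitted, then Ki = (IC50 − Et/2)/(1 + S/Km). Mean of two determinations; DMSO ≤5%.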

[3] = test system: Human immunodeficiency virus 1; experiment: Antiviral activity against HIV-1, IIIB, in MT-4 Cells; format: functional, organism-based; conditions: Human immunodeficiency virus 1, MT4
How it was run: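 HIV-1 strain IIIB-induced cytopathic effect in HTLV-I-transformed MT4 cells. Virus adsorbed to cells at 1 × 10⁶ cells/mL, 37 °C, 1 h. Compounds added postadsorption, final 1 × 10⁵ cells/mL. Inoculum set to kill 90% of cells in 5 days. Mock-infected and compound-only controls run. DMSO ≤0.3%, medium with 10% FBS. Viability read by MTT after 5 days. Mean of repeat determinations.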

[4] = Oral Bioavailability was measured as area-under-curve(AUC) value at dose 125 mg/kg; b = No compound detectable in blood above the detection limit of 0.1 uM; format: ADME, organism-based; conditions: in vivo; how it was run: as §1
[5] = Solubility (phosphate-buffered saline, pH =7.4); format: physicochemical; conditions: read-out: S
How it was run: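 About 1 mg of lyophilized amorphous inhibitor in 1 mL PBS (pH 7.4), vortexed 1 min and sonicated 30 min at 37 °C. Filtered, then centrifuged at 100 000 rpm for 30 min. Supernatant run on RP-C18 HPLC (10 mM NH4OAc/CH3CN 50/50, UV 210 nm) and quantified by external standard. Minimum detectable 0.1 µg/mL.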

[6] = Oral Bioavailability was measured as Maximal observed concentration (Cmax) value at dose 125 mg/kg;b = No compound detectable in blood above the detection limit of 0.1 uM; format: ADME, organism-based; set-up: dose 125 mg/kg, route oral; conditions: in vivo; how it was run: as §1
[7] = Oral Bioavailability was measured as area-under-curve(AUC) value at dose 125 mg/kg;b = No compound detectable in blood above the detection limit of 0.1 uM; format: ADME, organism-based; conditions: in vivo; how it was run: as §1
[8] = molecular target: T1, Human immunodeficiency virus type 1 protease; experiment: Binding affinity against HIV-1 protease (HIV-1 PR); d indicates no activity at 3 uM; how it was run: as §2
[9] = test system: MT4; experiment: Antiviral Activity against HIV-1, IIIB, in MT-4 Cells; d indicates no activity at 3 uM; format: functional, cell-based, Homo sapiens
How it was run: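 MT4 cells infected with HIV-1 IIIB; virus adsorbed at 1 × 10⁶ cells/mL, 37 °C, 1 h, then plated at 1 × 10⁵ cells/mL with compound added postadsorption. Inoculum set to kill 90% of cells in 5 days. Incubated 5 days; viability of infected and mock-infected cells by MTT, read spectrophotometrically. Medium with 10% FBS; DMSO ≤0.3%. Values given as mean ± SD, n in parentheses.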

[10] = Oral Bioavailability was measured as Maximal observed concentration (Cmax) value at dose 125 mg/kg; b denotes No compound detectable in blood above the detection limit of 0.1 uM; format: ADME, organism-based; set-up: dose 125 mg/kg, route oral; conditions: in vivo; how it was run: as §1
[11] = Oral Bioavailability was measured as area-under-curve(AUC) value at dose 125 mg/kg; b denotes No compound detectable in blood above the detection limit of 0.1 uM; format: ADME, organism-based; conditions: in vivo; how it was run: as §1

| Ki [8] | Compound | Cmax [1] | Ki [2] | IC50 [3] | AUC [4] | solubility [5] | Cmax [6] | AUC [7] | IC50 [9] | Cmax [10] | AUC [11] |
| --- | --- | --- | --- | --- | --- | --- | --- | --- | --- | --- | --- |
|  | CC(C)(C)[C@H](NC(=O)OCc1ccccc1)C(=O)N[C@@H](Cc1ccccc1)[C@@H](O)[C@@H](NCc1ccc(OCCN2CCOCC2)cc1)C(=O)N[C@H]1c2ccccc2C[C@H]1O | No compound detectable | 9.5 nM | 47 nM | No compound detectable | 14.5 µM (≈ 11.9 µg/mL) |  |  |  |  |  |
|  | COc1ccc(CN[C@@H](C(=O)NC2c3ccccc3C[C@H]2O)[C@H](O)[C@H](Cc2ccccc2)NC(=O)[C@@H](NC(=O)/C=C/c2ccc(OC)c(O)c2)C(C)(C)C)cc1 (stereo not given in full) |  | 5.8 nM | 125 nM |  |  | No compound detectable | No compound detectable |  |  |  |
|  | CC(=O)NCc1ccc(CN[C@@H](C(=O)N[C@H]2c3ccccc3C[C@H]2O)[C@H](O)[C@H](Cc2ccccc2)NC(=O)[C@@H](NC(=O)OCc2ccccc2)C(C)(C)C)cc1 | No compound detectable | 5.7 nM | 99 nM | No compound detectable | 25.3 µM (≈ 19.3 µg/mL) |  |  |  |  |  |
|  | CC(C)(C)[C@H](NC(=O)OCc1ccccc1)C(=O)N[C@@H](Cc1ccccc1)[C@@H](O)[C@@H](NCc1ccc(CNC(=O)OCc2ccccc2)cc1)C(=O)N[C@H]1c2ccccc2C[C@H]1O |  |  | 142 nM | No compound detectable | < 1 µM | No compound detectable |  |  |  |  |
| No activity | COc1ccc(CN[C@@H](C(=O)N[C@H](CO)c2ccccc2)[C@H](O)[C@H](Cc2ccccc2)NC(=O)OC(C)(C)C)cc1 |  |  |  |  |  |  |  | No activity |  |  |
|  | CC(C)(C)[C@H](NC(=O)OCc1ccccc1)C(=O)N[C@@H](Cc1ccccc1)[C@@H](O)[C@@H](NCc1ccc(CNC(=O)CCc2nc3ccccc3[nH]2)cc1)C(=O)N[C@@H]1c2ccccc2C[C@H]1O |  | 4.1 nM | 161 nM |  | < 1 µM |  |  |  | No compound detectable | No compound detectable |
|  | CC(C)(C)[C@H](NC(=O)OCc1ccccc1)C(=O)N[C@@H](Cc1ccccc1)[C@@H](O)[C@@H](NCc1ccc(CNC(=O)Nc2ccccc2)cc1)C(=O)N[C@H]1c2ccccc2C[C@H]1O | No compound detectable | 3.3 nM | 175 nM |  | < 1 µM |  | No compound detectable |  |  |  |
